Data set [1] concerns the target CYP2C9 (Homo sapiens, UniProt P11712). Kind of data set: Metabolic stability in presence of human recombinant CYP2C9 at 1 uM after 30 mins. The format is ADME. The method, boiled down:
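Recombinant human CYP2C9 (Bactosomes), 5 pmol per reaction, in […] buffer pH 7.4 with 1 mM NADPH. Compound 1 µM, added in acetonitrile (2.5% final). 10 min preincubation at 37 °C, reaction started with NADPH, sampled at 0 and 30 min, stopped with ice-cold acetonitrile. Parent remaining quantified by LC/MS/MS as % metabolized. Run in duplicate.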

The target in data set [2] is Prostaglandin G/H synthase 1 (Homo sapiens) (UniProt P23219). As to conditions: at 100 µM.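 Note: recombinant human COX-1 enzyme, activity read out as PGE2 production.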
Prostaglandin G/H synthase 1 (Homo sapiens), sequence (P23219 whole entry): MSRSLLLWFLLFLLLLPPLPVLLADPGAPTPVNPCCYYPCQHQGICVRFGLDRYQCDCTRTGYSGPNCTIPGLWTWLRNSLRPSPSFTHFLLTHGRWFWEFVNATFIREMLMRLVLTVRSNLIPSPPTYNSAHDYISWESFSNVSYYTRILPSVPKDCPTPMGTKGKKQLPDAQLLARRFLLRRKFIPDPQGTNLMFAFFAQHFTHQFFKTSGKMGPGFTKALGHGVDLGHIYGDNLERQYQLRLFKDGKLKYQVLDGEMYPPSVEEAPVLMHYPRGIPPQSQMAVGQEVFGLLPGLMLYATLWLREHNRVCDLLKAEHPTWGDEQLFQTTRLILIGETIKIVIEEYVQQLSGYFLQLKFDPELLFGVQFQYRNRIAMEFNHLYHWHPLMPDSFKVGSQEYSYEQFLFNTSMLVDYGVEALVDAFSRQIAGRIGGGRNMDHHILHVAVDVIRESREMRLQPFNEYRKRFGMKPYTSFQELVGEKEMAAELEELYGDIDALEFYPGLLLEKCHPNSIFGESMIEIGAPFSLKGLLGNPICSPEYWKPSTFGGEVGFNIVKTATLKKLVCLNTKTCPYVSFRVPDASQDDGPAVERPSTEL
In data set [3] the target is T1, Prostaglandin G/H synthase 2 (Homo sapiens) (UniProt P35354).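 Note: recombinant enzyme assay, activity read out as PGE2 generation.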
T1 sequence (whole entry): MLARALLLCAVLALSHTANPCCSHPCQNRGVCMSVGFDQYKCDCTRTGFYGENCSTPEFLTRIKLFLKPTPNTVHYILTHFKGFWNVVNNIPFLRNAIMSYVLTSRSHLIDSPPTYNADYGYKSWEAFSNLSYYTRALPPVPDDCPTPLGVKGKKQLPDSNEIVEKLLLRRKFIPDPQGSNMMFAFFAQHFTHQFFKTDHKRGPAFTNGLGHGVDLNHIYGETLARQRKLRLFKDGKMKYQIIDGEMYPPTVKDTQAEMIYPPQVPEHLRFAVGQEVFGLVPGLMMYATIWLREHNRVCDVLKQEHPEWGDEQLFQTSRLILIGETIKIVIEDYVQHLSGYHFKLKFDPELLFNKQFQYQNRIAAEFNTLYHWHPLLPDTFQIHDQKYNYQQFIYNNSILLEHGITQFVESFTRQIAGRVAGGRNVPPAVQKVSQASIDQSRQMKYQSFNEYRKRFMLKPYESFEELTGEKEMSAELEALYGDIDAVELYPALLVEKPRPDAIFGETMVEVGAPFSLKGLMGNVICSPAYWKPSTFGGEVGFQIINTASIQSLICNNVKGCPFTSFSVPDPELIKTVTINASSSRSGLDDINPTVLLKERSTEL
As to conditions: at 100 µM.

Our source for the metabolized and inhibition values is ChEMBL document CHEMBL1148764, “CYP2C9 structure-metabolism relationships: optimizing the metabolic stability of COX-2 inhibitors” (J Med Chem, 2007).

One may read the inhibition as the change of the read-out against control, counted positive when it falls. Low readings indicate little suppression, high ones strong suppression.

CYP2C9, sequence (P11712 whole entry): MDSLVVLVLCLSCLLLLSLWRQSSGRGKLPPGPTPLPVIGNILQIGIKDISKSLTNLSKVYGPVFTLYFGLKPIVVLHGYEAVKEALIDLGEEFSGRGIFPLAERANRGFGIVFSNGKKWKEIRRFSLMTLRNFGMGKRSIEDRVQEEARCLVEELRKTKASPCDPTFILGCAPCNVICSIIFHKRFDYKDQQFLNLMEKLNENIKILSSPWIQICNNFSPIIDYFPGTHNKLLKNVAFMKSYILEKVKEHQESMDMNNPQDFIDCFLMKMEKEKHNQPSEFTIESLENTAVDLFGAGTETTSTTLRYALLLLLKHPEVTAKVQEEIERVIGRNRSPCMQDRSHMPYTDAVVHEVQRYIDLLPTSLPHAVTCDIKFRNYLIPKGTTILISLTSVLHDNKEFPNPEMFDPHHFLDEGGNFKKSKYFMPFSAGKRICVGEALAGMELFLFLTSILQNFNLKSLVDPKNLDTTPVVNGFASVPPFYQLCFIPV

For the compound `Cc1ccc(-c2cc(C(F)(F)F)nn2-c2ccc(CC(=O)O)cc2)cc1`, the metabolized at 0.5 h, 1 µM in data set [1] was 10%. Moreover, the values for the inhibition in data set [2] and in data set [3] were 88% and 95%, respectively.

Consider `O=C(O)Cc1ccc(-n2nc(C(F)(F)F)cc2-c2ccc(C(F)(F)F)cc2)cc1`, for which the metabolized at 0.5 h, 1 µM in data set [1] is 4%. The inhibition in data set [2] was 96%; in data set [3] it was 93%.

Regarding `Cc1ccc(-c2cc(C(F)(F)F)nn2-c2ccc(S(N)(=O)=O)cc2)cc1` [CELECOXIB], in data set [1], the metabolized at 0.5 h, 1 µM came out at 94%.

As to `CSc1ccc(-n2nc(C(F)(F)F)cc2-c2ccc(C)cc2)cc1`, the metabolized at 0.5 h, 1 µM in data set [1] is 87%. The inhibition came out at 95% in data set [2] and 99% in data set [3].

Take `Cc1ccc(-c2cc(-c3ccccc3)nn2-c2ccc(S(N)(=O)=O)cc2)cc1`: the metabolized at 0.5 h, 1 µM in data set [1] came to 49%. Besides, the inhibition in data set [2] came to 100%; in data set [3] it was 92%.

With `Cc1ccc(-c2cc(C(=O)O)nn2-c2ccc(S(N)(=O)=O)cc2)cc1`, the metabolized at 0.5 h, 1 µM in data set [1] came to 61%. Also, the values for the inhibition in data set [2] and in data set [3] were 66% and 43%, respectively.

Consider `NS(=O)(=O)c1ccc(-n2nc(C(F)(F)F)cc2-c2ccc(C(F)(F)F)cc2)cc1`, for which the metabolized at 0.5 h, 1 µM in data set [1] came to 0%.

Consider `CCOC(=O)c1ccc(-n2nc(C(F)(F)F)cc2-c2ccc(C(F)(F)F)cc2)cc1`, for which, in data set [1], the metabolized at 0.5 h, 1 µM is 2%. The inhibition in data set [2] was 55%; in data set [3], 96%.

Turning to `Cc1ccc(-c2cc(C(F)(F)F)nn2-c2ccc(C(=O)O)cc2)cc1`, the metabolized at 0.5 h, 1 µM in data set [1] came out at 29%. Besides, the inhibition turned out to be 67% in data set [2] and 26% in data set [3].

As to `O=C(O)c1ccc(-n2nc(C(F)(F)F)cc2-c2ccc(C(F)(F)F)cc2)cc1`, in data set [1], the metabolized at 0.5 h, 1 µM was found to be 29%. Besides, the inhibition turned out to be 28% in data set [2] and 6% in data set [3].

Regarding `Cc1ccc(-c2cc(C(F)(F)F)nn2-c2ccc(C)cc2)cc1`, the metabolized at 0.5 h, 1 µM in data set [1] stood at 30%.

On to `CCOC(=O)c1ccc(-n2nc(C(F)(F)F)cc2-c2ccc(C)cc2)cc1`, for which, in data set [1], the metabolized at 0.5 h, 1 µM came out at 88%. Moreover, the inhibition was found to be 55% in data set [2] and 87% in data set [3].

Consider `Cc1ccc(-c2cc(C(F)(F)F)nn2-c2ccc(S(C)(=O)=O)cc2)cc1`, for which the metabolized at 0.5 h, 1 µM in data set [1] stood at 81%. For the same compound, the inhibition was 99% in data set [2] and 92% in data set [3].

As to `Cc1ccc(-c2cc(C(F)(F)F)nn2-c2ccc([S+](C)[O-])cc2)cc1` (stereo unspecified), in data set [1], the metabolized at 0.5 h, 1 µM came to 48%. Further, the values for the inhibition in data set [2] and in data set [3] were 82% and 99%, respectively.
